{"source": "paper PMC2697266", "about": "(Nature, 2009)", "molecules": {"B1": {"name": "NJL: NUP98 amino acids 1-514 fused to amino acids 1489-1690 of JARID1A transcript variant 1 (protein)", "chain": "MFNKSFGTPFGGGTGGFGTTSTFGQNTGFGTTSGGAFGTSAFGSSNNTGGLFGNSQTKPGGLFGTSSFSQPATSTSTGFGFGTSTGTANTLFGTASTGTSLFSSQNNAFAQNKPTGFGNFGTSTSSGGLFGTTNTTSNPFGSTSGSLFGPSSFTAAPTGTTIKFNPPTGTDTMVKAGVSTNISTKHQCITAMKEYESKSLEELRLEDYQANRKGPQNQVGAGTTTGLFGSSPATSSATGLFSSSTTNSGFAYGQNKTAFGTSTTGFGTNPGGLFGQQNQQTTSLFSKPFGQATTTQNTGFSFGNTSTIGQPSTNTMGLFGVTQASQPGGLFGTATNTSTGTAFGTGTGLFGQTNTGFGAVGSTLFGNNKLTTFGSSTTSAPSFGTTSGGLFGNKPTLTLGTNTNTSNFGFGTNTSGNSIFGSKPAPGTLGTGLGAGFGTALGAGQASLFGNNQPKIGGPLGTGAFGAPGFNTTTATLGFGAPQAPVALTDPNASAAQQAVLQQHINSLTYSPFGMEEKPLKVKGKDSSEKKRKRKLEKVEQLFGEGKQKSKELKKMDKPRKKKLKLGADKSKELNKLAKKLAKEEERKKKKEKAAAAKVELVKESTEKKREKKVLDIPSKYDWSGAEESDDENAVCAAQNCQRPCKDKVDWVQCDGGCDEWFHQVCVGVSPEMAENEDYICINCAKKQGPVSPGPAPPPSFIMSYKLPMEDLKETS", "modifications": "left off: 3xFLAG, N-terminal, kept"}}, "key": {"H3K4me3 or H3": {"tested_on": "H3K4me3 or H3", "experiment": "CoIP in transiently transfected 293 cells", "type": "binding", "details": "qualitative", "procedure,_shortened": "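Nuclei underwent limited micrococcal nuclease digestion to release mainly mononucleosomes, and insoluble material was removed by centrifugation. Supernatant was incubated with FLAG- or HA-agarose, or with magnetic beads coupled to anti-H3K4me3 or control antibodies. After extensive washing, precipitated proteins were analysed by immunoblot.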"}, "[1]": {"tested_on": "mice transplanted with transduced bone marrow progenitors", "experiment": "Murine bone marrow transplantation leukemogenic assay", "type": "in vivo", "details": "12 mice", "procedure,_shortened": "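Lin- marrow from femur and tibia (balb/C or b/6) was prestimulated 2-3 days with SCF, 5ng/mL FLT3 ligand, IL3 and IL6. Cells were infected with MSCV retrovirus encoding 3xFLAG fusion or empty vector. 100,000 cells were injected via tail vein into sublethally irradiated syngeneic mice, 12 per group, and leukemia kinetics were followed.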"}, "H3K27ac on Hoxa9": {"tested_on": "H3K27ac on Hoxa9", "experiment": "ChIP, Hoxa9-associated H3 acetylation", "type": "cell-based, murine", "details": "marrow progenitors 15 days after transduction, NJL-transduced cells", "procedure,_shortened": "(§1)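 Mouse Lin- marrow cells were cytokine-stimulated, retrovirally transduced, selected with 1μg/mL puromycin and kept in SCF-only medium. ChIP used 1∼2 million cells for histone marks and 2∼3 million for other factors (p300 antibody 10μg). Equal nonspecific IgG served as antibody control and Chr8Int as negative locus. Triplicate SYBR qPCR gave % of input and fold over IgG.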"}, "[2]": {"tested_on": "Ezh2 or Suz12, H3K27me3 at Hox-A clusters", "experiment": "ChIP, polycomb factors and H3K27me3 at Hox-A cluster", "type": "cell-based, murine", "details": "NJL-infected progenitors, qualitative", "procedure,_shortened": "as §1"}, "[3]": {"tested_on": "WDR5, RBBP5, and MLL2 on Hoxa9", "experiment": "ChIP, WDR5, RBBP5 and MLL2 on Hoxa9", "type": "cell-based, murine", "details": "marrow progenitors 15 days after transduction; qualitative", "procedure,_shortened": "as §1"}, "p300 on Hoxa9": {"tested_on": "p300 on Hoxa9", "experiment": "ChIP, p300 recruitment on Hoxa9", "type": "cell-based, murine", "details": "15 days after transduction; qualitative", "procedure,_shortened": "as §1"}}}
{"molecule": "B1", "values": [{"measurement": "association with H3K4me3 or H3", "setting": "H3K4me3 or H3", "result": "associated with H3K4me3 or H3"}, {"measurement": "average time to death of AML", "setting": "[1]", "result": 69, "unit": "days"}, {"measurement": "elevation of H3K27ac on Hoxa9", "setting": "H3K27ac on Hoxa9", "result": "> 2,000 fold"}, {"measurement": "restriction of polycomb factors (Ezh2 or Suz12)", "setting": "[2]", "result": "restricted within Hoxa11-a13"}, {"measurement": "WDR5, RBBP5, and MLL2 on Hoxa9", "setting": "[3]", "result": "high levels"}, {"measurement": "p300 recruitment on Hoxa9", "setting": "p300 on Hoxa9", "result": "recruitment of p300"}]}
